Results reported in ChEMBL document CHEMBL1255404, “Spread of OXA-48-encoding plasmid in Turkey and beyond” (2010).
Converted amounts (≈) assume the structure as drawn.

Columns and labels:
Format in all cases: functional
Klebsiella pneumoniae [1] = test: Antimicrobial activity against Klebsiella pneumoniae isolate KpL expressing beta-lactamase OXA-48 by Etest method
Klebsiella pneumoniae [2] = test: Antimicrobial activity against Klebsiella pneumoniae isolate Kp11978 expressing beta-lactamase OXA-48, SHV-2a and TEM-1 by Etest method
Escherichia coli [3] = test: Antimicrobial activity against Escherichia coli isolate J53 harboring pA-1 containing beta-lactamase OXA-48 located within transposon Tn1999 by Etest method
Summary of the method: (§1)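 β-Lactam MICs read with Etest strips. Strains are E. coli J53 recipient and J53 transconjugants carrying OXA-48-positive plasmids recovered from clinical enterobacterial isolates.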

Klebsiella pneumoniae [4] = test: Antimicrobial activity against Klebsiella pneumoniae isolate KpB expressing OXA-48 and CTX-M-15 by Etest method
Escherichia coli [5] = test: Antimicrobial activity against Escherichia coli isolate J53 harboring pBb containing beta-lactamase OXA-48 located within transposon Tn1999.2 by Etest method; summary of the method: as §1
Klebsiella pneumoniae [6] = test: Antimicrobial activity against Klebsiella pneumoniae isolate Kp3A expressing beta-lactamase OXA-48 by Etest method
Summary of the method: (§2)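 MICs of β-lactams read from Etest strips. The test organisms are carbapenem-resistant, OXA-48-positive clinical Enterobacteriaceae isolates recovered from Turkey, Lebanon, Egypt, France and Belgium.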

Escherichia coli [7] = test: Antimicrobial activity against Escherichia coli isolate J53 harboring p3A containing beta-lactamase OXA-48 located within transposon Tn1999 by Etest method; summary of the method: as §1
Klebsiella pneumoniae [8] = test: Antimicrobial activity against Klebsiella pneumoniae isolate Kp4A expressing beta-lactamase OXA-48 and CTX-M-15 by Etest method
Klebsiella pneumoniae [9] = test: Antimicrobial activity against Klebsiella pneumoniae isolate Kp5A expressing beta-lactamase OXA-48 and SHV-5 by Etest method
Klebsiella pneumoniae [10] = test: Antimicrobial activity against Klebsiella pneumoniae isolate Kp6A expressing beta-lactamase OXA-48 and TEM-150 by Etest method
Escherichia coli [11] = test: Antimicrobial activity against Escherichia coli isolate J53 harboring p4A containing beta-lactamase OXA-48 located within transposon Tn1999 by Etest method; summary of the method: as §1
Escherichia coli [12] = test: Antimicrobial activity against Escherichia coli isolate J53 harboring p5A containing beta-lactamase OXA-48 located within transposon Tn1999 by Etest method; summary of the method: as §1
Escherichia coli [13] = test: Antimicrobial activity against Escherichia coli isolate J53 harboring p6A containing beta-lactamase OXA-48 located within transposon Tn1999 by Etest method; summary of the method: as §1
Klebsiella pneumoniae [14] = test: Antimicrobial activity against Klebsiella pneumoniae isolate Kp7A expressing beta-lactamase OXA-48 by Etest method; summary of the method: as §2
Escherichia coli [15] = test: Antimicrobial activity against Escherichia coli isolate J53 harboring p7A containing beta-lactamase OXA-48 located within transposon Tn1999 by Etest method; summary of the method: as §1
Klebsiella pneumoniae [16] = test: Antimicrobial activity against Klebsiella pneumoniae isolate KpI-1 expressing beta-lactamase OXA-48 and CTX-M-15 by Etest method
Klebsiella pneumoniae [17] = test: Antimicrobial activity against Klebsiella pneumoniae isolate KpI-2 expressing beta-lactamase OXA-48 and CTX-M-15 by Etest method
Escherichia coli [18] = test: Antimicrobial activity against Escherichia coli isolate J53 harboring pI-1 containing beta-lactamase OXA-48 located within transposon Tn1999.2 by Etest method; summary of the method: as §1
Escherichia coli [19] = test: Antimicrobial activity against Escherichia coli isolate J53 harboring pI-2 containing beta-lactamase OXA-48 located within transposon Tn1999.2 by Etest method; summary of the method: as §1
Klebsiella pneumoniae [20] = test: Antimicrobial activity against Klebsiella pneumoniae isolate KpBIC expressing beta-lactamase OXA-48 by Etest method; summary of the method: as §2
Escherichia coli [21] = test: Antimicrobial activity against Escherichia coli isolate TOP10 harboring pBIC containing beta-lactamase OXA-48 located within transposon Tn1999.2 by Etest method
Summary of the method: (§3)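 β-Lactam MICs read with Etest strips. Strains are E. coli TOP10 host and TOP10 transformants made with plasmid DNA extract when conjugation failed. Transformants were selected on LB agar with ticarcillin 50 μg/ml.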

Klebsiella pneumoniae [22] = test: Antimicrobial activity against Klebsiella pneumoniae isolate KpE expressing beta-lactamase OXA-48 and CTX-M-15 by Etest method
Escherichia coli [23] = test: Antimicrobial activity against Escherichia coli isolate J53 harboring pE containing beta-lactamase OXA-48 located within transposon Tn1999.2 by Etest method; summary of the method: as §1
Klebsiella pneumoniae [24] = test: Antimicrobial activity against Klebsiella pneumoniae isolate KpBEL expressing beta-lactamase OXA-48 by Etest method; summary of the method: as §2
Escherichia coli [25] = test: Antimicrobial activity against Escherichia coli isolate J53 harboring pBEL containing beta-lactamase OXA-48 located within transposon Tn1999.2 by Etest method; summary of the method: as §1
Escherichia coli [26] = test: Antimicrobial activity against Escherichia coli isolate J53 harboring pL containing beta-lactamase OXA-48 located within transposon Tn1999.2 by Etest method; summary of the method: as §1
Providencia rettgeri = test: Antimicrobial activity against Providencia rettgeri isolate expressing beta-lactamase OXA-48 and TEM-101 by Etest method
Escherichia coli [27] = test: Antimicrobial activity against Escherichia coli isolate TOP10 harboring pPR containing beta-lactamase and TEM-101 by Etest method; summary of the method: as §3
Enterobacter cloacae [28] = test: Antimicrobial activity against Enterobacter cloacae isolate 1 expressing beta-lactamase OXA-48 and SHV-5 by Etest method
Escherichia coli [29] = test: Antimicrobial activity against Escherichia coli isolate J53 harboring pEnc1 containing beta-lactamase OXA-48 located within transposon Tn1999 by Etest method; summary of the method: as §1
Enterobacter cloacae [30] = test: Antimicrobial activity against Enterobacter cloacae isolate 2 expressing beta-lactamase OXA-48 and SHV-5 by Etest method
Escherichia coli [31] = test: Antimicrobial activity against Escherichia coli isolate J53 harboring pEnc2 containing beta-lactamase OXA-48 located within transposon Tn1999 by Etest method; summary of the method: as §1
Citrobacter freundii = test: Antimicrobial activity against Citrobacter freundii isolate expressing beta-lactamase OXA-48 by Etest method
Escherichia coli [32] = test: Antimicrobial activity against Escherichia coli isolate J53 harboring pCF containing beta-lactamase OXA-48 located within transposon Tn1999 by Etest method; summary of the method: as §1
Escherichia coli [33] = test: Antimicrobial activity against Escherichia coli isolate A expressing beta-lactamase OXA-48 and TEM-150 by Etest method
Escherichia coli [34] = test: Antimicrobial activity against Escherichia coli isolate J53 harboring pEcA containing beta-lactamase OXA-48 located within transposon Tn1999.2 by Etest method; summary of the method: as §1
Escherichia coli [35] = test: Antimicrobial activity against Escherichia coli isolate J53 by Etest method; summary of the method: as §1
Escherichia coli [36] = test: Antimicrobial activity against Escherichia coli isolate TOP10 by Etest method; summary of the method: as §3

Row | SMILES | MIC (Klebsiella pneumoniae [1]) [µg/mL] | MIC (Klebsiella pneumoniae [2]) [µg/mL] | MIC (Escherichia coli [3]) [µg/mL] | MIC (Klebsiella pneumoniae [4]) [µg/mL] | MIC (Escherichia coli [5]) [µg/mL] | MIC (Klebsiella pneumoniae [6]) [µg/mL] | MIC (Escherichia coli [7]) [µg/mL] | MIC (Klebsiella pneumoniae [8]) [µg/mL] | MIC (Klebsiella pneumoniae [9]) [µg/mL] | MIC (Klebsiella pneumoniae [10]) [µg/mL] | MIC (Escherichia coli [11]) [µg/mL] | MIC (Escherichia coli [12]) [µg/mL] | MIC (Escherichia coli [13]) [µg/mL] | MIC (Klebsiella pneumoniae [14]) [µg/mL] | MIC (Escherichia coli [15]) [µg/mL] | MIC (Klebsiella pneumoniae [16]) [µg/mL] | MIC (Klebsiella pneumoniae [17]) [µg/mL] | MIC (Escherichia coli [18]) [µg/mL] | MIC (Escherichia coli [19]) [µg/mL] | MIC (Klebsiella pneumoniae [20]) [µg/mL] | other results
1 | CO/N=C(\C(=O)N[C@@H]1C(=O)N2C(C(=O)O)=C(COC(C)=O)CS[C@H]12)c1csc(N)n1 [CEFOTAXIME] | 1.5 (≈ 3.29 µM) | 64 (≈ 141 µM) | 0.06 (≈ 0.132 µM) | > 512 | 0.5 (≈ 1.1 µM) | 1 (≈ 2.2 µM) | 0.5 (≈ 1.1 µM) | 64 (≈ 141 µM) | 64 (≈ 141 µM) | 64 (≈ 141 µM) | 0.12 (≈ 0.263 µM) | 0.12 (≈ 0.263 µM) | 0.12 (≈ 0.263 µM) | 0.5 (≈ 1.1 µM) | 0.5 (≈ 1.1 µM) | 64 (≈ 141 µM) | 64 (≈ 141 µM) | 0.12 (≈ 0.263 µM) | 0.12 (≈ 0.263 µM) | 0.5 (≈ 1.1 µM) | MIC (Escherichia coli [21]): 0.5 µg/mL (≈ 1.1 µM); MIC (Klebsiella pneumoniae [22]): 64 µg/mL (≈ 141 µM); MIC (Escherichia coli [23]): 0.12 µg/mL (≈ 0.263 µM); MIC (Klebsiella pneumoniae [24]): 0.12 µg/mL (≈ 0.263 µM); MIC (Escherichia coli [25]): 0.12 µg/mL (≈ 0.263 µM); MIC (Escherichia coli [26]): 0.25 µg/mL (≈ 0.549 µM); MIC (Providencia rettgeri): 64 µg/mL (≈ 141 µM); MIC (Escherichia coli [27]): 32 µg/mL (≈ 70.3 µM); MIC (Enterobacter cloacae [28]): > 512 µg/mL; MIC (Escherichia coli [29]): 0.25 µg/mL (≈ 0.549 µM); MIC (Enterobacter cloacae [30]): 512 µg/mL (≈ 1120 µM); MIC (Escherichia coli [31]): 0.25 µg/mL (≈ 0.549 µM); MIC (Citrobacter freundii): 64 µg/mL (≈ 141 µM); MIC (Escherichia coli [32]): 0.12 µg/mL (≈ 0.263 µM); MIC (Escherichia coli [33]): 64 µg/mL (≈ 141 µM); MIC (Escherichia coli [34]): 0.12 µg/mL (≈ 0.263 µM); MIC (Escherichia coli [35]): 0.06 µg/mL (≈ 0.132 µM); MIC (Escherichia coli [36]): 0.06 µg/mL (≈ 0.132 µM)
2 | CO[C@@]1(NC(=O)Cc2cccs2)C(=O)N2C(C(=O)O)=C(COC(N)=O)CS[C@@H]21 [CEFOXITIN] | 8 (≈ 18.7 µM) | 128 (≈ 299 µM) | 2 (≈ 4.68 µM) | 128 (≈ 299 µM) | 4 (≈ 9.36 µM) | 2 (≈ 4.68 µM) | 2 (≈ 4.68 µM) | 128 (≈ 299 µM) | 128 (≈ 299 µM) | 128 (≈ 299 µM) | 2 (≈ 4.68 µM) | 2 (≈ 4.68 µM) | 2 (≈ 4.68 µM) | 128 (≈ 299 µM) | 2 (≈ 4.68 µM) | 128 (≈ 299 µM) | 128 (≈ 299 µM) | 2 (≈ 4.68 µM) | 2 (≈ 4.68 µM) | 128 (≈ 299 µM) | MIC (Escherichia coli [21]): 2 µg/mL (≈ 4.68 µM); MIC (Klebsiella pneumoniae [22]): 128 µg/mL (≈ 299 µM); MIC (Escherichia coli [23]): 2 µg/mL (≈ 4.68 µM); MIC (Klebsiella pneumoniae [24]): 2 µg/mL (≈ 4.68 µM); MIC (Escherichia coli [25]): 2 µg/mL (≈ 4.68 µM); MIC (Escherichia coli [26]): 2 µg/mL (≈ 4.68 µM); MIC (Providencia rettgeri): 128 µg/mL (≈ 299 µM); MIC (Escherichia coli [27]): 4 µg/mL (≈ 9.36 µM); MIC (Enterobacter cloacae [28]): > 512 µg/mL; MIC (Escherichia coli [29]): 2 µg/mL (≈ 4.68 µM); MIC (Enterobacter cloacae [30]): 512 µg/mL (≈ 1200 µM); MIC (Escherichia coli [31]): 2 µg/mL (≈ 4.68 µM); MIC (Citrobacter freundii): 128 µg/mL (≈ 299 µM); MIC (Escherichia coli [32]): 2 µg/mL (≈ 4.68 µM); MIC (Escherichia coli [33]): 128 µg/mL (≈ 299 µM); MIC (Escherichia coli [34]): 2 µg/mL (≈ 4.68 µM); MIC (Escherichia coli [35]): 2 µg/mL (≈ 4.68 µM); MIC (Escherichia coli [36]): 4 µg/mL (≈ 9.36 µM)
